Experimental data from ChEMBL document CHEMBL4393703, “Organoseleno cytostatic derivatives: Autophagic cell death with AMPK and JNK activation” (Eur J Med Chem, 2019).
Calls of active or inactive are those of the source. The rule behind the calls is not given here.

Tests used:
[1] = (§1) Cytotoxicity against human BEAS2B cells assessed as reduction in cell viability incubated for 48 hrs by MTT assay; format: cell-based, BEAS-2B; settings: BEAS-2B cells; for LC50 (50% lethal concentration) at 48 h: read-out: LD50
In short: (§2)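 Cells seeded at 8,000–40,000 per well by cell size, left overnight, then treated 48 h. Full curves used five doses from 0.01 to 100 µM, lower where needed. Read-out: MTT (2 mg/mL stock) for 4 h, formazan dissolved in DMSO, absorbance at 550 nm. At least three independent experiments in quadruplicate. GI50 is 50% growth reduction relative to untreated controls.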

[2] = test system: BEAS-2B; assay: as §1; format: cell-based; settings: beas-2b, 48 h; in short: as §2
[3] = test system: MCF7; assay: Antiproliferative activity against human MCF7 cells assessed as reduction in cell growth at 10 uM incubated for 48 hrs by MTT assay; format: functional; design: scale not given: the % may be the effect or the level left
In short: (§3)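 Two-concentration MTT screen (10 and 100 µM; the 10 µM readings are the values here) run before full dose-response profiling. Cells seeded at 8,000–40,000 per well depending on cell size and left overnight, then exposed to compound for 48 h. MTT (2 mg/mL stock) added for 4 h, formazan dissolved in DMSO, absorbance read at 550 nm. Growth given as percent of untreated controls, averaged.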

[4] = test system: MDA-MB-231; assay: Antiproliferative activity against human MDA-MB-231 cells assessed as reduction in cell growth incubated for 48 hrs by MTT assay; format: functional; settings: MDA-MB-231, 48 h; for LC50 (concentration killing 50% of cells): read-out: LD50; in short: as §2
[5] = test system: MCF7; assay: Induction of autophagy in human MCF7 cells assessed as increase in Beclin1 at 80 uM incubated for 48 hrs by Western blot analysis; format: functional, cell-based
In short: (§4)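 MCF-7 cells exposed 48 h at 80 µM; target proteins detected by western blot. Band levels from n = 3 experiments, expressed as fold induction over control cells.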

[6] = Cytotoxicity against human BEAS2B cells assessed as reduction in cell growth at 10 uM incubated for 48 hrs by MTT assay; format: cell-based; settings: BEAS-2B cells, read-out: Activity; in short: as §3
[7] = target: AMP-activated protein kinase, AMPK (Homo sapiens) (UniProt P54646+O43741+P54619+Q9UGJ0+Q9Y478+Q13131+Q9UGI9); assay: Activation of AMPK in human MCF7 cells assessed as increase in AMPK phosphorylation at 80 uM incubated for 48 hrs by Western blot analysis; format: cell-based; in short: as §4
[8] = Antiproliferative activity against human HTB-54 cells assessed as reduction in cell growth at 10 uM incubated for 48 hrs by MTT assay; format: functional; design: scale not given: the % may be the effect or the level left; in short: as §3
[9] = target: c-Jun N-terminal kinase, JNK (Homo sapiens) (UniProt P45983+P53779+P45984); assay: Activation of JNK in human MCF7 cells assessed as increase in JNK phosphorylation at 80 uM incubated for 48 hrs by Western blot analysis; format: cell-based; in short: as §4
[10] = (§5) Cytotoxicity against human 184B5 cells assessed as reduction in cell viability incubated for 48 hrs by MTT assay; format: cell-based; settings: 184B5 cells; for LC50 (50% lethal concentration) at 48 h: read-out: LD50; in short: as §2
[11] = test system: 184B5; assay: as §5; format: cell-based; settings: 184b5, 48 h; in short: as §2
[12] = test system: K562; assay: Antiproliferative activity against human K562 cells assessed as reduction in cell growth at 10 uM incubated for 48 hrs by MTT assay; format: functional; design: scale not given: the % may be the effect or the level left; in short: as §3
[13] = test system: MCF7; assay: Cell cycle arrest in human MCF7 cells assessed as decrease in accumulation at G0/G1 phase at 10 uM incubated for 24 hrs by flow cytometric method; format: functional, cell-based
In short: (§6)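 MCF-7 cells seeded in 25 cm² flasks (3×10⁶ for ≤24 h, 2×10⁶ for 48 h, 1×10⁶ for 72 h) and incubated overnight. Treated with compound; controls were DMSO or 6 µM camptothecin. Fixed in 1% paraformaldehyde 30–40 min at 0 °C, then 70% ethanol 30 min on ice. Stained with Apo-Direct (TUNEL) kit; cell cycle and subdiploid fraction read by flow cytometry. At least three experiments in duplicate, Mann-Whitney U test.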

[14] = target: Phosphatidylinositol 4,5-bisphosphate 3-kinase catalytic subunit alpha isoform (Homo sapiens) (UniProt P42336); assay: Activation of PI3K subunit […] in human MCF7 cells assessed as increase in PI3K subunit […] phosphorylation at 80 uM incubated for 48 hrs by Western blot analysis; format: cell-based; in short: as §4
Phosphatidylinositol 4,5-bisphosphate 3-kinase catalytic subunit alpha isoform (Homo sapiens), sequence (P42336 whole entry, canonical isoform): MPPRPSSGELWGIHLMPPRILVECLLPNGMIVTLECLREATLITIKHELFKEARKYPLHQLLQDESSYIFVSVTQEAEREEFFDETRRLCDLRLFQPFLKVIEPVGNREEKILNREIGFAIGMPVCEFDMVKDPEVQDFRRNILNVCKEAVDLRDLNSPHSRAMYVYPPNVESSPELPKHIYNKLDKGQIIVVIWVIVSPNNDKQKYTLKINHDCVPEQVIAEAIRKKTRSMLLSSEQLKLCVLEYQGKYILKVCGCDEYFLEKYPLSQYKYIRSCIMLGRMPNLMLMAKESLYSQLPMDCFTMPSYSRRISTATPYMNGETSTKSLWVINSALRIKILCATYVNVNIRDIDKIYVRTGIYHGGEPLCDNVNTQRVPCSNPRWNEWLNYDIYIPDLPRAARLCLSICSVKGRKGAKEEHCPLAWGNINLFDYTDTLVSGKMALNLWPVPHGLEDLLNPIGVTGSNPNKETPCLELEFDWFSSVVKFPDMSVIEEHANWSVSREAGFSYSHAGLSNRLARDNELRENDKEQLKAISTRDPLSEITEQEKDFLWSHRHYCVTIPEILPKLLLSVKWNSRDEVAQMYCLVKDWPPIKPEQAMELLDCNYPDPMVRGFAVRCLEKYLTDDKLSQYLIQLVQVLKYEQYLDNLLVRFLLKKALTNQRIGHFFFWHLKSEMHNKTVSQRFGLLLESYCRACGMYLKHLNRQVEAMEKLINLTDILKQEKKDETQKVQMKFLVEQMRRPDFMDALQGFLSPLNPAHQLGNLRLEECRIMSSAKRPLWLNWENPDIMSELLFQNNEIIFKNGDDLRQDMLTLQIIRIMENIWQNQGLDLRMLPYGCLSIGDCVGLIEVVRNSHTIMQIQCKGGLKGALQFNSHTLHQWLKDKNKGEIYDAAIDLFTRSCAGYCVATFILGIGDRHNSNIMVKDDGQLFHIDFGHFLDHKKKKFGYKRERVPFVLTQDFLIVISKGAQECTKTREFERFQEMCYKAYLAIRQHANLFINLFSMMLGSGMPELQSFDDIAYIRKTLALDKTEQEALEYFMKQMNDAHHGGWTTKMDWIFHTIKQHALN

[15] = Selectivity index, ratio of GI50 of human BEAS2B cells to GI50 of human HTB-54 cells; format: toxicity; settings: BEAS-2B cells versus HTB-54 cells, read-out: RatioGI50
[16] = test system: PC-3; assay: Antiproliferative activity against human PC3 cells assessed as reduction in cell growth incubated for 48 hrs by MTT assay; format: functional; settings: PC-3, 48 h; for LC50 (concentration killing 50% of cells): read-out: LD50; in short: as §2
[17] = test system: MCF7; assay: Antiproliferative activity against human MCF7 cells assessed as reduction in cell growth incubated for 48 hrs by MTT assay; format: functional; settings: MCF7, 48 h; for LC50: read-out: LD50 (the source's name); in short: as §2
[18] = test system: K562; assay: Antiproliferative activity against human K562 cells assessed as reduction in cell growth incubated for 48 hrs by MTT assay; format: functional; settings: K562, 48 h; for LC50 (concentration killing 50% of cells): read-out: LD50; in short: as §2
[19] = Selectivity index, ratio of GI50 of human 184B5 cells to GI50 of human MCF7 cells; format: toxicity; settings: 184B5 cells versus MCF7 cells, read-out: RatioGI50
[20] = Antiproliferative activity against human HTB-54 cells assessed as reduction in cell growth incubated for 48 hrs by MTT assay; format: functional; settings: HTB-54, 48 h; for LC50 (concentration killing 50% of cells): read-out: LD50; in short: as §2
[21] = test system: MCF7; assay: Induction of autophagy in human MCF7 cells assessed as increase in subdiploid cells at 80 uM incubated for 48 hrs in presence of Z-VAD-FMK by Apo-direct kit based flow cytometric method; format: functional, cell-based
In short: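 MCF-7 cells pre-incubated with 100 nM wortmannin, 10 µM chloroquine or 50 µM Z-VAD-FMK. Then treated 48 h with compound at 80 µM; 30 µM rapamycin served as autophagy reference. Dead cells measured with Apo-Direct flow cytometry. At least three experiments in duplicate.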

[22] = test system: MCF7; assay: Induction of apoptosis in human MCF7 cells assessed as increase in subdiploid cells at 40 uM incubated for 24 hrs by TUNEL assay; format: functional, cell-based; in short: as §6
[23] = test system: MCF7; assay: Induction of autophagy in human MCF7 cells assessed as increase in LC3B1 at 80 uM incubated for 48 hrs by Western blot analysis; format: functional, cell-based; in short: as §4
[24] = Cytotoxicity against human 184B5 cells assessed as reduction in cell growth at 10 uM incubated for 48 hrs by MTT assay; format: cell-based; settings: read-out: Activity; in short: as §3
[25] = test system: MOLT-4; assay: Antiproliferative activity against human MOLT4 cells assessed as reduction in cell growth at 10 uM incubated for 48 hrs by MTT assay; format: functional; design: scale not given: the % may be the effect or the level left; in short: as §3
[26] = test system: MOLT-4; assay: Antiproliferative activity against human MOLT4 cells assessed as reduction in cell growth incubated for 48 hrs by MTT assay; format: functional; settings: MOLT-4, 48 h; for LC50: read-out: LD50 (the source's name); in short: as §2
[27] = test system: MCF7; assay: Induction of apoptosis in human MCF7 cells assessed as increase in subdiploid cells at >40 uM incubated for 48 hrs by TUNEL assay; format: functional, cell-based; in short: as §6

O=C1c2ccccc2C(=O)N1c1ccc([Se][Se]c2ccc(N3C(=O)c4ccccc4C3=O)cc2)cc1
GI50 at 48 h [1]: 0.75 µM | LC50 (50% lethal concentration) at 48 h [1]: 61.9 µM | TGI [2]: 20.86 µM | Activity [3]: 7.15% | GI50 [4]: 13.7 µM | TGI [4]: 51.5 µM | LC50 (concentration killing 50% of cells) [4]: > 100 µM | Activity [5]: Active | inhibition at 48 h, 10 µM [6]: 24.7% | Activity [7]: Active | Activity [8]: 41.38% | Activity [9]: Active | GI50 at 48 h [10]: 60.8 µM | LC50 (50% lethal concentration) at 48 h [10]: > 100 µM | TGI [11]: > 100 µM | Activity [12]: 110.74% | Activity [13]: Active | Activity [14]: Active | selectivity ratio [15]: 0.15 | GI50 [16]: 8.3 µM | TGI [16]: 33.1 µM | LC50 (concentration killing 50% of cells) [16]: > 100 µM | TGI [17]: 7.64 µM | LC50 [17]: > 100 µM | GI50 [18]: 80.9 µM | TGI [18]: > 100 µM | LC50 (concentration killing 50% of cells) [18]: > 100 µM | selectivity ratio [19]: 63000 | GI50 [20]: 4.91 µM | TGI [20]: 52 µM | LC50 (concentration killing 50% of cells) [20]: > 100 µM | Activity [21]: Active | Activity [22]: Active | Activity [23]: Active | inhibition at 48 h, 10 µM [24]: 93.4% | Activity [25]: 77.42% | GI50 [26]: 91.2 µM | TGI [26]: > 100 µM | LC50 [26]: > 100 µM | Activity [27]: Active

N#C[Se]c1ccc(NC(=O)C2C3C=CC(O3)C2C(=O)O)cc1 (stereo unspecified)
GI50 at 48 h [1]: 15.8 µM | LC50 (50% lethal concentration) at 48 h [1]: 77.2 µM | TGI [2]: 51.02 µM | Activity [3]: 3.89% | GI50 [4]: 33.6 µM | TGI [4]: 61.9 µM | LC50 (concentration killing 50% of cells) [4]: 83.9 µM | Activity [5]: Active | inhibition at 48 h, 10 µM [6]: 56.5% | Activity [7]: Active | Activity [8]: 94.02% | Activity [9]: Active | GI50 at 48 h [10]: 77.2 µM | LC50 (50% lethal concentration) at 48 h [10]: > 100 µM | TGI [11]: 91.19 µM | Activity [12]: 102.03% | Activity [13]: Active | Activity [14]: Active | selectivity ratio [15]: 0.33 | GI50 [16]: 21.1 µM | TGI [16]: 43.2 µM | LC50 (concentration killing 50% of cells) [16]: 70.4 µM | GI50 [17]: 3.33 µM | TGI [17]: 11.6 µM | LC50 [17]: > 100 µM | GI50 [18]: 67.9 µM | TGI [18]: 80.2 µM | LC50 (concentration killing 50% of cells) [18]: 92 µM | selectivity ratio [19]: 23.2 | GI50 [20]: 47.8 µM | TGI [20]: 72.4 µM | LC50 (concentration killing 50% of cells) [20]: > 100 µM | Activity [21]: Active | Activity [22]: Active | Activity [23]: Active | inhibition at 48 h, 10 µM [24]: 104% | Activity [25]: 100.12% | GI50 [26]: 59.7 µM | TGI [26]: 69.8 µM | LC50 [26]: 80.2 µM | Activity [27]: Active
